The target of series [1] is Potassium voltage-gated channel subfamily A member 5 (Homo sapiens, UniProt P22460). Briefly: Inhibition of human Kv1.5 ion channel after 3 mins by high-throughput planar patch clamp assay. The method in brief:
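Electrophysiology run on IonWorks high-throughput planar patch clamp, following a previously published method. IC50 values come from concentration-response testing of compounds retested for LC/MS purity.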

The nature of series [2]: Intrinsic clearance in human liver microsomes at 50 uM up to 45 mins. Type of series: ADME, Microsome. To be noted: read-out: CLH. Background: Microsomes from liver hold many membrane-bound enzymes, among them those of drug oxidation.
Series [3] in a line: Aqueous solubility of the compound at pH 7.4 after 24 hrs. As to conditions: aqueous medium. It counts as physicochemical.
The nature of series [4]: Oral bioavailability in rat. Type of series: ADME, organism-based. To be noted: in vivo.
Series [5] can be described thus: Apparent permeability from apical to basolateral side of human Caco2 cells. Type of series: ADME, cell-based. As to conditions: Caco-2. Background: Caco-2 cells form a polarised layer with tight junctions and transporters.
Series [6] in a line: Fraction unbound in human plasma. Type of series: ADME, cell-free.
In series [7] the target is Voltage-gated inwardly rectifying potassium channel KCNH2 (Homo sapiens, UniProt Q12809). As to the kind of experiment: Inhibition of human ERG expressed in CHOK1 cells. Type of series: cell-based, CHO-K1.
Voltage-gated inwardly rectifying potassium channel KCNH2, sequence (Q12809 whole entry): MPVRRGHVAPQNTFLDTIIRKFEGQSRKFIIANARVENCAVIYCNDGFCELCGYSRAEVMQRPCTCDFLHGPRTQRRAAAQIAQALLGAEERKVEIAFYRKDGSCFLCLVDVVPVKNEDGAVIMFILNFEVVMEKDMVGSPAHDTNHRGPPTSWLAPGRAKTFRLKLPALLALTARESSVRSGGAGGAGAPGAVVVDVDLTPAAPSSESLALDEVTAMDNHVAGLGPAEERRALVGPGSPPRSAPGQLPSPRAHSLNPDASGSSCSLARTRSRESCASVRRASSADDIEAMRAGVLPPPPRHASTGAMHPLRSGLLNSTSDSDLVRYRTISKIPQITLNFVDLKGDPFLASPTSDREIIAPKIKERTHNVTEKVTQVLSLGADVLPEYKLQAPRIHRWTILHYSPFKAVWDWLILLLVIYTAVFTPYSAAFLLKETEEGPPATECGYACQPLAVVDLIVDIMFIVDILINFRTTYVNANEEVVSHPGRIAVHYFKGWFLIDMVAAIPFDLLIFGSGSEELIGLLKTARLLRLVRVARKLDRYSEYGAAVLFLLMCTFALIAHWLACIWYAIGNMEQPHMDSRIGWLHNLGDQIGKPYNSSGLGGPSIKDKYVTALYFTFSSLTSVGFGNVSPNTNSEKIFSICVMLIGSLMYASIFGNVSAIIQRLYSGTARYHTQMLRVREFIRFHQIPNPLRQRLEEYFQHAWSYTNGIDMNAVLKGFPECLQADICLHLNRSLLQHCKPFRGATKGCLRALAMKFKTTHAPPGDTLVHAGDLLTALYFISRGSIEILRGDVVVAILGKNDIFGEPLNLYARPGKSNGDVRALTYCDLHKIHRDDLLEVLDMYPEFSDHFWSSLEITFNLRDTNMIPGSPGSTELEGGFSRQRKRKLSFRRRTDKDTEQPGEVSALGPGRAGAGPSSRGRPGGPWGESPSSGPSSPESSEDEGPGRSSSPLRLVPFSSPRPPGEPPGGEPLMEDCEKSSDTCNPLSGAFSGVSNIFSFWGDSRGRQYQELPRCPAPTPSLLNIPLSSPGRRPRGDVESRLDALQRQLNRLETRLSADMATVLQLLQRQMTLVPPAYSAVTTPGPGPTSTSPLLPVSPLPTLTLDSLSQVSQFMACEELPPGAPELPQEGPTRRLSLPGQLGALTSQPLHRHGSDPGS
A short description of series [8]: Volume of distribution at steady state in iv dosed rat. Type of series: ADME, organism-based. To be noted: in vivo, read-out: Vdss.
Series [9] is described as follows: Clearance in iv dosed rat. It counts as ADME, organism-based. As to conditions: in vivo.
A short description of series [10]: Dissociation constant, pKa of the compound. Type of series: physicochemical.
Series [11] can be described thus: Octanol-water distribution coefficient, log D of the compound at pH 7.4 by shake-flask method. Type of series: physicochemical.
Series [12] is described as follows: Intrinsic clearance in human hepatocytes assessed per million cells. It counts as ADME, cell-based, Hepatocyte. As to conditions: read-out: CLH.
A short description of series [13]: Half life in iv dosed rat. It counts as ADME, organism-based. As to conditions: in vivo.
The target in series [14] is Cytochrome P450 3A4 (Homo sapiens, UniProt P08684). As to the kind of experiment: Inhibition of human recombinant CYP3A4 expressed in Escherichia coli. It counts as ADME.
Cytochrome P450 3A4, sequence (P08684 whole entry): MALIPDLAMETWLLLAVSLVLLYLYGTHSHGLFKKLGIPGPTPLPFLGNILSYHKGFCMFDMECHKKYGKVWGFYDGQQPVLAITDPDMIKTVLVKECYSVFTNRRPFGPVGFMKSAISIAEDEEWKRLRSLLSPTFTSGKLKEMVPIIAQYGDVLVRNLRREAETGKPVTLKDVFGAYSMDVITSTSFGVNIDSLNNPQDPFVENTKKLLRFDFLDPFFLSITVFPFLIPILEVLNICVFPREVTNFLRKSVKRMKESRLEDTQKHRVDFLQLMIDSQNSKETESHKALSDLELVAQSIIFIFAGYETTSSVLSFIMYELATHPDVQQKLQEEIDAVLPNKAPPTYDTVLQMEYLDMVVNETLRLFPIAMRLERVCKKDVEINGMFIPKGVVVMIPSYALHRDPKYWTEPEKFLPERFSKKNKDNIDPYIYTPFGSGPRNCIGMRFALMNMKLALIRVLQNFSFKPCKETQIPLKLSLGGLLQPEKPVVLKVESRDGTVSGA
Series [15] deals with Cytochrome P450 2D6 (Homo sapiens, UniProt P10635). Briefly: Inhibition of human recombinant CYP2D6 expressed in Escherichia coli. It counts as ADME.
Cytochrome P450 2D6, sequence (P10635 whole entry): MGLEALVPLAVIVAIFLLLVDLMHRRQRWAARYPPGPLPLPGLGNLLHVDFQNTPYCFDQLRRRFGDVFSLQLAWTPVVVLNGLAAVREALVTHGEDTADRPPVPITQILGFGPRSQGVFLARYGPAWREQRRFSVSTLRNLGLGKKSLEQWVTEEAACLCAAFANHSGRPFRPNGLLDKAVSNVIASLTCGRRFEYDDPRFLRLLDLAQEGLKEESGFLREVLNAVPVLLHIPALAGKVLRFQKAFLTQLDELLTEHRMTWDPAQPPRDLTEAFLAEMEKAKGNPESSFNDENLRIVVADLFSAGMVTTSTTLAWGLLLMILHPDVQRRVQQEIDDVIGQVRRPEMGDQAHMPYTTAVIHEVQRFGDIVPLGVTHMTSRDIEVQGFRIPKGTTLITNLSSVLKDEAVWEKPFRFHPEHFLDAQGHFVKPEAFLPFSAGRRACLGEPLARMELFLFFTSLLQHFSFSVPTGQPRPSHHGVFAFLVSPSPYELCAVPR

In brackets after ≈: the same amount, converted by molar mass. Activity calls are given as the source filed them. No cut-off for these calls is given here.

By solubility is commonly meant the dissolved amount per volume that the medium holds. Usually Papp A→B stands for the apparent permeability from the apical to the basolateral side of a cell layer. One may read the fraction unbound as the share of the substance not bound to proteins or other matrix. The IC50 is the concentration at which inhibition is half-maximal. In general, clearance refers to the volume of plasma or blood freed of the substance per unit of time. Low values mean inefficient removal, high ones efficient removal. One may read the pKa as the pH at which an ionisable group is half protonated. A word on the logD: it is the decadic logarithm of the distribution of all forms, ionised or not, between an organic phase and buffer at a given pH. Read a low logD as lower lipophilicity. One may read the half-life as how long it takes for the measured level to halve.

Potassium voltage-gated channel subfamily A member 5, sequence (P22460 whole entry): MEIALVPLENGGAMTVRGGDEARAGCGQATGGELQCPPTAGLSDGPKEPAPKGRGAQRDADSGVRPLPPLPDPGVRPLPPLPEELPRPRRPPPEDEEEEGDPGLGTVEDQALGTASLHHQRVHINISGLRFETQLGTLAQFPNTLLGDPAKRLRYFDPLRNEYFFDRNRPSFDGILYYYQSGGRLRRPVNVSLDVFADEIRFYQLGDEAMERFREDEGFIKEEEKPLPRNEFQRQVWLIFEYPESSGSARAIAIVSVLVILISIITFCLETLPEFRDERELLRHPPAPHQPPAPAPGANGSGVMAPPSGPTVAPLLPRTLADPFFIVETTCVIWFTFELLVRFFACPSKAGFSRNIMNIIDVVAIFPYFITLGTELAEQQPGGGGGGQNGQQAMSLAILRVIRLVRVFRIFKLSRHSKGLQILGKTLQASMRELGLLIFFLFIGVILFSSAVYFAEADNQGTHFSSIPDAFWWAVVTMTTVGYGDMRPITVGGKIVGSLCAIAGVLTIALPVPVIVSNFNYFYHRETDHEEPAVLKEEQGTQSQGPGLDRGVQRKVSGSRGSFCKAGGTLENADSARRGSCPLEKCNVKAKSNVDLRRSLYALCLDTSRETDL

For `CN(C)[C@@H](c1ccccc1)[C@@H](O)c1ccccc1`, the inhibition result in [1] is “inactive”.
With `NC(c1ccccc1)C(O)c1ccccc1` (centres undefined), the inhibition entry in series [1] was “inactive”.
On to `c1ccc(C2NCCOC2c2ccccc2)cc1` (centres undefined), for which the inhibition result in series [1] was “inactive”.
For `c1ccc([C@@H]([C@H](c2ccccc2)N2CCCC2)N2CCCC2)cc1`, the microsomal CLint at 50 µM in [2] came out at 21.6 µL/min/mg. Besides, the concentration in solution in series [3] (solubility at 24 h) came to 100 µM (≈ 32 µg/mL). Also, in [4], the bioavailability was found to be 48.9%. Also, the apparent permeability from apical to basolateral (Papp A→B) in series [5] stood at 13.3 ×10⁻⁶ cm/s. Further, the fraction unbound in [6] was 0.17. For the same molecule, the IC50 in [7] is 31.6 µM; in [14], 12.6 µM; in series [15], 316 nM; in [1], 300 nM. Further, the Vd in series [8] is 6.4 L/kg. The clearance in [9] was determined as 10.8 mL/min/kg. The molecule further had a pKa in series [10] of 10.5. In series [11], this molecule had a logD of 3.3. Also, in series [12], the hepatocyte CLint is under 4 µL/min/1e6 cells. The molecule also showed a half-life in series [13] of 426 min.
As for `CC(=O)NC(c1ccccc1)C(O)c1ccccc1` (centres undefined), the inhibition result in [1] is “inactive”.
Take `OC(c1ccccc1)C(NC1CCCCC1)c1ccccc1` (centres undefined): the inhibition result in series [1] is “inactive”.
Take `O[C@@H](c1ccccc1)[C@H](c1ccccc1)N1CCOCC1`: in series [1], the inhibition entry was “inactive”.
Take `OC(c1ccccc1)C(c1ccccc1)N1CCNCC1` (centres undefined): the inhibition result in series [1] is “inactive”.
In [11], `CC(C)[C@@H]1CC[C@@H](C)C[C@@H]1P(=O)(c1ccccc1)c1ccccc1` showed a logD of 6.
As for `CCCOc1ccc(C(O)C(c2ccccc2)N2CCCC2)cc1` (centres undefined), the inhibition entry in series [1] was “inactive”.
Consider `c1ccc([C@H]([C@@H](c2ccccc2)N2CCCC2)N2CCCC2)cc1`, for which, in [2], the microsomal CLint at 50 µM came out at 12 µL/min/mg. The same molecule came in with a solubility at 24 h in series [3] of 92 µM (≈ 29.5 µg/mL). Further, in [4], the bioavailability was 15.6%. For the same molecule, the Papp A→B in series [5] turned out to be 14 ×10⁻⁶ cm/s. This molecule also displayed a fraction unbound in series [6] of 0.17. In addition, the IC50 in [7] is 31.6 µM; in [14] it was 12.6 µM; in series [15], 200 nM; in series [1] it was 600 nM. Also, the Vd in series [8] amounted to 7.9 L/kg. Moreover, in series [9], the clearance amounted to 91.8 mL/min/kg. The same molecule displayed a pKa in series [10] of 10.4. The logD in series [11] worked out at 3.2. For the same molecule, the hepatocyte CLint in series [12] was under 4 µL/min/1e6 cells. Also, in series [13], the half-life is 60 min.
Turning to `O[C@@H](c1ccccc1)[C@H](c1ccccc1)N1CCCC1`, the inhibition result in series [1] is “inactive”.
With `c1ccc([C@H]([C@@H](c2ccccc2)N2CCCCC2)N2CCCCC2)cc1`, in series [2], the microsomal CLint at 50 µM is 14.1 µL/min/mg. The solubility at 24 h in series [3] was found to be 95 µM (≈ 33.1 µg/mL). In addition, in [4], the bioavailability worked out at 103%. Also, the Papp A→B in series [5] worked out at 10.3 ×10⁻⁶ cm/s. Moreover, in [6], the free fraction (fraction unbound) came out at 0.065. In addition, the IC50 in series [7] is 25.1 µM; in series [14] it was 20 µM; in series [15] it was 126 nM; in series [1], 200 nM. Besides, the Vd in series [8] stood at 16.4 L/kg. In series [9], this molecule had a clearance of 13.1 mL/min/kg. The pKa in [10] is 11. Besides, in series [11], the logD amounted to 4. Moreover, in [12], the hepatocyte CLint was under 4 µL/min/1e6 cells. Also, the half-life in series [13] was 906 min.
Turning to `O[C@@H](c1ccccc1)[C@@H](c1ccccc1)N1CCCCC1`, in [1], the inhibition entry is “inactive”.
`O=C(Cc1ccccc1)N[C@@H](c1ccccc1)[C@@H](O)c1ccccc1`: the inhibition result in [1] was “inactive”.
Turning to `c1ccc([C@@H]([C@H](c2ccccc2)N2CCCCC2)N2CCCCC2)cc1`, in series [2], the microsomal CLint at 50 µM amounted to 17.6 µL/min/mg. In addition, in series [3], the solubility at 24 h was determined as 81 µM (≈ 28.2 µg/mL). In addition, the bioavailability in series [4] came to 26.6%. The Papp A→B in [5] was 10.2 ×10⁻⁶ cm/s. In series [6], this molecule displayed a fraction unbound of 0.099. In addition, the IC50 was 31.6 µM in series [7], 15.8 µM in [14], 316 nM in [15] and 200 nM in series [1]. The molecule also showed a pKa in series [10] of 11.4. In series [11], this molecule returned a logD of 4.1. Moreover, in series [12], the hepatocyte CLint is under 4 µL/min/1e6 cells.

These data come from ChEMBL document CHEMBL2150928, “Symmetric kv1.5 blockers discovered by focused screening” (ACS Med Chem Lett, 2012).
